# In ChEMBL document CHEMBL1649560, “Beta-lactamase-mediated beta-lactam resistance in Campylobacter species: prevalence of Cj0299 (bla OXA-61) and evidence for a novel beta-Lactamase in C. jejuni” (2009):
# Legend:
# Type in all cases: functional
# [1] = system: Campylobacter jejuni; assay: Antibacterial activity against bla gene-negative and nitrocefin reaction-negative beta-lactamase harboring Campylobacter jejuni isolate P850 by NCCLS agar doubling dilution method
# Procedure, shortened: (§1)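 MICs of β-lactams by agar doubling dilution following the NCCLS (CLSI) Campylobacter Working Group procedure, with C. jejuni NCTC 11168 and C. coli NCTC 11366 as controls. Isolates were from UK poultry flocks. β-Lactamase status was set by Cj0299 PCR (281-bp amplimer) and by a nitrocefin colour change of sonicated lysate within 5 min, or within 30 min on repeat.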
# [2] = system: Campylobacter jejuni; assay: Antibacterial activity against bla gene-positive and nitrocefin reaction-positive beta-lactamase harboring Campylobacter jejuni isolate P316 by NCCLS agar doubling dilution method
# Procedure, shortened: (§2)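 MICs by agar doubling dilution per the NCCLS (now CLSI) Campylobacter Working Group method. Isolates came from UK chicken flocks (feces, ceca or farm environment), 2000–2006. C. jejuni NCTC 11168 and C. coli NCTC 11366 served as control strains. The ampicillin resistance cutoff was 8 μg/ml; BSAC/CLSI Enterobacteriaceae guidelines were used for other agents.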
# [3] = system: Campylobacter jejuni; assay: Antibacterial activity against bla gene-positive and nitrocefin reaction-positive beta-lactamase harboring Campylobacter jejuni isolate P1730 by NCCLS agar doubling dilution method; procedure, shortened: as §2
# [4] = system: Campylobacter jejuni; assay: Antibacterial activity against bla gene-negative and nitrocefin reaction-negative beta-lactamase harboring Campylobacter jejuni isolate P835 by NCCLS agar doubling dilution method; procedure, shortened: as §1
# [5] = system: Campylobacter jejuni; assay: Antibacterial activity against bla gene-positive and nitrocefin reaction-positive beta-lactamase harboring Campylobacter jejuni isolate P286 by NCCLS agar doubling dilution method; procedure, shortened: as §2
# [6] = system: Campylobacter jejuni; assay: Antibacterial activity against Campylobacter jejuni by NCCLS agar doubling dilution method
# Procedure, shortened: (§3)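 MICs by agar doubling dilution following the NCCLS (CLSI) Campylobacter Working Group procedure, applied to ampicillin- and amoxicillin-resistant isolates from UK chicken flocks (2000–2006). C. jejuni NCTC 11168 and C. coli NCTC 11366 served as control strains. Resistance was called at an ampicillin cutoff of 8 μg/ml. Other agents were judged against Enterobacteriaceae guidelines (BSAC, CLSI).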
# [7] = system: Campylobacter jejuni; assay: Antibacterial activity against Campylobacter jejuni isolate P270 harboring blaOXA-61::cat gene by NCCLS agar doubling dilution method
# [8] = system: Campylobacter jejuni; assay: Antibacterial activity against bla gene-negative and nitrocefin reaction-positive beta-lactamase harboring Campylobacter jejuni isolate P854 by NCCLS agar doubling dilution method; procedure, shortened: as §1
# [9] = system: Campylobacter jejuni; assay: Antibacterial activity against Campylobacter jejuni isolate P1093 harboring blaOXA-61::cat gene by NCCLS agar doubling dilution method
# Procedure, shortened: (§4)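 Agar doubling dilution MICs (NCCLS/CLSI Campylobacter Working Group method) against Cj0299-inactivated mutants. Mutants were made by transforming the C. jejuni isolate with pCI and selecting on Mueller-Hinton agar with 10 μg/ml chloramphenicol for 3–5 days. Chromosomal insertion was confirmed by PCR with Cj0299 and cat primers.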
# [10] = system: Campylobacter coli; assay: Antibacterial activity against bla gene-positive and nitrocefin reaction-positive beta-lactamase harboring Campylobacter coli isolate P321 by NCCLS agar doubling dilution method; procedure, shortened: as §1
# [11] = system: Campylobacter jejuni; assay: Antibacterial activity against bla gene-positive and nitrocefin reaction-positive beta-lactamase harboring Campylobacter jejuni isolate P285 by NCCLS agar doubling dilution method; procedure, shortened: as §2
# [12] = system: Campylobacter jejuni; assay: Antibacterial activity against bla gene-positive and nitrocefin reaction-negative beta-lactamase harboring Campylobacter jejuni NCTC 11168 by NCCLS agar doubling dilution method; procedure, shortened: as §1
# [13] = system: Campylobacter jejuni; assay: Antibacterial activity against bla gene-positive and nitrocefin reaction-negative beta-lactamase harboring Campylobacter jejuni isolate P1699 by NCCLS agar doubling dilution method; procedure, shortened: as §1
# [14] = system: Campylobacter jejuni; assay: Antibacterial activity against bla gene-negative and nitrocefin reaction-negative beta-lactamase harboring Campylobacter jejuni isolate P1962 by NCCLS agar doubling dilution method; procedure, shortened: as §1
# [15] = system: Campylobacter jejuni; assay: Antibacterial activity against bla gene-positive and nitrocefin reaction-positive beta-lactamase harboring Campylobacter jejuni isolate P1618 by NCCLS agar doubling dilution method; procedure, shortened: as §1
# [16] = system: Campylobacter jejuni; assay: Antibacterial activity against Campylobacter jejuni isolate P338 harboring blaOXA-61::cat gene by NCCLS agar doubling dilution method; procedure, shortened: as §4
# [17] = system: Campylobacter jejuni; assay: Antibacterial activity against bla gene-positive and nitrocefin reaction-negative beta-lactamase harboring Campylobacter jejuni isolate P1698 by NCCLS agar doubling dilution method; procedure, shortened: as §1
# [18] = system: Campylobacter jejuni; assay: Antibacterial activity against bla gene-positive and nitrocefin reaction-positive beta-lactamase harboring Campylobacter jejuni isolate P338 by NCCLS agar doubling dilution method; procedure, shortened: as §2
# [19] = system: Campylobacter coli; assay: Antibacterial activity against bla-positive and beta-lactamase-weakly positive Campylobacter coli isolate P1627 by NCCLS agar doubling dilution method; procedure, shortened: as §2
# [20] = system: Campylobacter coli; assay: Antibacterial activity against bla gene-positive and nitrocefin reaction-positive beta-lactamase harboring Campylobacter coli isolate P1826 by NCCLS agar doubling dilution method; procedure, shortened: as §1
# [21] = system: Campylobacter jejuni; assay: Antibacterial activity against bla gene-positive and nitrocefin reaction-positive beta-lactamase harboring Campylobacter jejuni isolate P790 by NCCLS agar doubling dilution method; procedure, shortened: as §2
# [22] = system: Campylobacter jejuni; assay: Antibacterial activity against bla gene-positive and nitrocefin reaction-positive beta-lactamase harboring Campylobacter jejuni isolate P305 by NCCLS agar doubling dilution method; procedure, shortened: as §2
# [23] = system: Campylobacter jejuni; assay: Antibacterial activity against bla gene-positive and nitrocefin reaction-positive beta-lactamase harboring Campylobacter jejuni isolate P1650 by NCCLS agar doubling dilution method; procedure, shortened: as §1
# [24] = system: Campylobacter coli; assay: Antibacterial activity against Campylobacter coli by NCCLS agar doubling dilution method; procedure, shortened: as §3
# [25] = system: Campylobacter jejuni; assay: Antibacterial activity against bla gene-negative and nitrocefin reaction-positive beta-lactamase harboring Campylobacter jejuni isolate P843 by NCCLS agar doubling dilution method; procedure, shortened: as §1
# [26] = system: Campylobacter jejuni; assay: Antibacterial activity against bla gene-positive and nitrocefin reaction-positive beta-lactamase harboring Campylobacter jejuni isolate P1093 by NCCLS agar doubling dilution method; procedure, shortened: as §1
smiles,measurement,setting,value
Cc1onc(-c2ccccc2Cl)c1C(=O)N[C@@H]1C(=O)N2[C@@H]1SC(C)(C)[C@@H]2C(=O)O [CLOXACILLIN],MIC,[1],256 µg/mL
same,MIC,[2],256 µg/mL
same,MIC,[3],256 µg/mL
same,MIC,[4],256 µg/mL
same,MIC,[5],256 µg/mL
same,MIC50,[6],256 µg/mL
same,MIC90,[6],> 256 µg/mL
same,MIC,[7],128 µg/mL
same,MIC,[8],256 µg/mL
same,MIC,[9],256 µg/mL
same,MIC,[10],256 µg/mL
same,MIC,[11],256 µg/mL
same,MIC,[12],128 µg/mL
same,MIC,[13],256 µg/mL
same,MIC,[14],256 µg/mL
same,MIC,[15],128 µg/mL
same,MIC,[16],128 µg/mL
same,MIC,[17],128 µg/mL
same,MIC,[18],128 µg/mL
same,MIC,[19],256 µg/mL
same,MIC,[20],256 µg/mL
same,MIC,[21],> 256 µg/mL
same,MIC,[22],256 µg/mL
same,MIC,[23],256 µg/mL
same,MIC,[24],256 µg/mL
same,MIC50,[24],256 µg/mL
same,MIC90,[24],> 256 µg/mL
same,MIC,[25],> 256 µg/mL
same,MIC,[26],512 µg/mL
CO/N=C(\C(=O)N[C@@H]1C(=O)N2C(C(=O)O)=C(COC(C)=O)CS[C@H]12)c1csc(N)n1 [CEFOTAXIME],MIC,[1],8 µg/mL
same,MIC,[2],4 µg/mL
same,MIC,[3],4 µg/mL
same,MIC,[4],4 µg/mL
same,MIC,[5],8 µg/mL
same,MIC50,[6],4 µg/mL
same,MIC90,[6],8 µg/mL
same,MIC,[7],2 µg/mL
same,MIC,[8],4 µg/mL
same,MIC,[9],4 µg/mL
same,MIC,[10],4 µg/mL
same,MIC,[11],8 µg/mL
same,MIC,[12],2 µg/mL
same,MIC,[13],4 µg/mL
same,MIC,[14],1 µg/mL
same,MIC,[15],16 µg/mL
same,MIC,[16],8 µg/mL
same,MIC,[17],4 µg/mL
same,MIC,[18],8 µg/mL
same,MIC,[19],4 µg/mL
same,MIC,[20],2 µg/mL
same,MIC,[21],4 µg/mL
same,MIC,[22],4 µg/mL
same,MIC,[23],4 µg/mL
same,MIC50,[24],4 µg/mL
same,MIC90,[24],8 µg/mL
same,MIC,[25],4 µg/mL
same,MIC,[26],8 µg/mL
C[C@@H](O)[C@H]1C(=O)N2C(C(=O)O)=C(S[C@@H]3CN[C@H](C(=O)N(C)C)C3)[C@H](C)[C@H]12 [MEROPENEM],MIC,[1],0.03 µg/mL
same,MIC,[2],0.12 µg/mL
same,MIC,[3],0.015 µg/mL
same,MIC,[4],< 0.015 µg/mL
same,MIC,[5],0.25 µg/mL
same,MIC50,[6],0.015 µg/mL
same,MIC90,[6],0.12 µg/mL
same,MIC,[7],0.008 µg/mL
same,MIC,[8],0.03 µg/mL
same,MIC,[9],0.03 µg/mL
same,MIC,[10],0.12 µg/mL
same,MIC,[11],0.015 µg/mL
same,MIC,[12],0.08 µg/mL
same,MIC,[13],0.015 µg/mL
same,MIC,[14],0.015 µg/mL
same,MIC,[15],0.008 µg/mL
same,MIC,[16],0.015 µg/mL
same,MIC,[17],0.015 µg/mL
same,MIC,[18],0.12 µg/mL
same,MIC,[19],0.03 µg/mL
same,MIC,[20],0.06 µg/mL
same,MIC,[21],0.12 µg/mL
same,MIC,[22],0.06 µg/mL
same,MIC,[23],0.008 µg/mL
same,MIC50,[24],0.12 µg/mL
same,MIC90,[24],0.12 µg/mL
same,MIC,[25],0.03 µg/mL
same,MIC,[26],0.5 µg/mL
